Source: PMC2217059 (The Journal of General Physiology, 1997)
Values joined by “and” are separate entries in the source; they are usually repeats but may differ in a detail not shown here. Identical values can stand only once. Like-named read-outs stand apart in the source and are kept apart here. Blank lines part the entries; values can stand above or below the compound they belong to.

Columns and labels:
Na,K-ATPase [1] = target: T1, Na,K-ATPase (Sus scrofa, UniProt P05024); experiment: Effect of NO3− on ADP-binding, competitive model of Fig. 4; parameters: species or system pig; conditions: line through (0,1); I 78–228 mM and constant I 178 mM
Method in brief: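 ADP-binding affinities for pig kidney membrane Na,K-ATPase were determined by centrifugation binding at 0–2°C. Kdiss/KA was plotted against [NO3−] for the NaNO3 series (I 78–228 mM). […] A line through (0,1) was fitted, and KN for ENO3 was taken as the reciprocal slope.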

Na,K-ATPase [2] = target: T1, Na,K-ATPase; experiment: K+-dependent p-nitrophenylphosphatase; type: biochemical, pig
Method in brief: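 K+-pNPPase was assayed at 37°C, pH 7.4, in 30 mM histidine/HCl with 10 pmol enzyme·ml−1, 20 mM MgCl2, K+ salts and 10 mM Na2pNPP (basal I ~90 mM). Substrate-dependence runs varied Na2pNPP at 0.05–0.4 M KCl. After 3 min, reactions were stopped with ice-cold TCA (final 5%) and p-nitrophenol was measured. Blanks were reagent blanks without enzyme. Results are the mean of two to four experiments.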

[3] = system: H+-translocating Mg-ATPases from tissues of higher plants; conditions: ref Sze, 1985, Jacoby, 1987, Blumwald et al.; cited from earlier work
Na,K-ATPase [4] = target: T1, Na,K-ATPase; conditions: cited from earlier work
Na,K-ATPase [5] = target: T1, Na,K-ATPase; experiment: Equilibrium binding of 14C-ADP to membrane-bound Na,K-ATPase; parameters: species or system pig; conditions: for Kd: read-out: K diss for ADP-binding
Method in brief: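 The enzyme was membrane-bound Na,K-ATPase from pig kidney outer medulla, SDS-extracted. It was mixed on ice with water or Na+ salt in imidazole/sucrose/EDTA (pH 7.4), then with 14C-ADP (stock 40 μM) in Tris buffer (pH 6.3). NO3− and SO4 2− series used enzyme washed into buffer titrated with HNO3 or H2SO4. Final pH was 7.65–7.82 and basal I 78 mM. Samples were centrifuged at 100,000 g for 60 min at 0–2°C; bound ADP was total minus supernatant. Kdiss came from nonlinear regression with a common Bmax per series.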

Na,K-ATPase [6] = conditions: read-out: K diss, Na+-form (E1-form), I < 0.1 M, ref Nørby and Jensen, 1971, Hegyvary and Post, Jørgensen, 1975, Skou and Esmann, 1981; cited from earlier work
[7] = I around 0.1 M, cited from earlier work
Na,K-ATPase [8] = target: T1, Na,K-ATPase; experiment: Na,K-ATPase activity; type: biochemical, pig
[9] = system: Na,K-ATPase mutant Lys480Glu; conditions: ref Wang and Farley, 1992; cited from earlier work
[10] = system: Na,K-ATPase Asp369 substituted with Asn or Ala; conditions: Asp369 substituted with uncharged Asn or Ala; ref Pedersen et al., 1996; cited from earlier work

SMILES: O=[N+]([O-])O [NO3 ^−]
slope of K diss/K A versus [NO3−] (Na,K-ATPase [1]): 0.0309 ± 0.0006 mM⁻¹ and 0.031 mM⁻¹
specific anion effect on K+-pNPPase activity (Na,K-ATPase [2]; KNO3 compared with KCl, 10 mM Na2pNPP, also 25 mM pNPP): does not have any special effect
K 0.5 of inhibition [3]: 10 to 50 mM

SMILES: O=C(O)CN(CCN(CC(=O)O)CC(=O)O)CC(=O)O [H2EDTA^2−]
pKa ([7]; ref Kortüm et al., 1961): 6.5

SMILES: c1c[nH]cn1 [imidazoleH^+]
pKa ([7]; ref Perrin, 1965): 7.5

SMILES: [K+] [K^+]
K 0.5 for K+, chosen for the model (Na,K-ATPase [4]; K+-pNPPase model with Na+/K+ competition, ref Beaugé et al., 1984): 2 mM

SMILES: NC(CO)(CO)CO [TrisH^+]
pKa ([7]; ref Perrin, 1965): 8.8

Continued, in another order:

K 0.5 for pNPP (Na,K-ATPase [2]; 0.125 M ClO4−): ~5.5 mM
K 0.5 for pNPP (Na,K-ATPase [2]; 0.125 M Cl−): about 4.5 mM
K m for pNPP (Na,K-ATPase [2]; highest values reached with increasing [KCl] (0.05–0.6 M KCl), 37°C, pH 7.4): 10–12 mM
SMILES: O=[N+]([O-])c1ccc(OP(=O)(O)O)cc1 [pNPP, p-nitrophenylphosphate]
K m for pNPP (Na,K-ATPase [4]; low ionic strength, ref Skou, 1974, Campos et al., 1988, Fig. 9 in this paper): 2–3 mM

decrease of apparent affinity for ADP with salt (Na,K-ATPase [5]; 0–0.5 M NaCl, Na2SO4, NaNO3, 0.1 M Na-acetate, NaSCN, NaClO4): up to 30 times
Bmax of ADP-binding (Na,K-ATPase [5]; Exp. A2, NaCl series, [Cl−] 119 mM, I 178 mM): 1.20 ± 0.01 µM
Bmax of ADP-binding (Na,K-ATPase [5]; Exp. A3, NaCl series, [Cl−] 219 mM, I 278 mM): 1.20 ± 0.02 µM
Bmax of ADP-binding (Na,K-ATPase [5]; Exp. A4, NaCl series, [Cl−] 319 mM, I 378 mM): 1.13 ± 0.11 µM
Bmax of ADP-binding (Na,K-ATPase [5]; Exp. A5, NaCl series, [Cl−] 394 mM, I 453 mM): 1.29 ± 0.09 µM
Bmax of ADP-binding (Na,K-ATPase [5]; Exp. A6, NaCl series, [Cl−] 469 mM, I 528 mM): 1.20 ± 0.11 µM
Bmax of ADP-binding (Na,K-ATPase [5]; Exp. A7, NaCl series, [Cl−] 519 mM, I 578 mM): 0.98 ± 0.09 µM
Bmax of ADP-binding (Na,K-ATPase [5]; Exp. B1, Na2SO4 series, [SO4 2−] 6 mM, I 78 mM): 1.70 ± 0.04 µM
Bmax of ADP-binding (Na,K-ATPase [5]; Exp. B2, Na2SO4 series, [SO4 2−] 6 mM, I 78 mM): 1.73 ± 0.02 µM
Bmax of ADP-binding (Na,K-ATPase [5]; Exp. B3, Na2SO4 series, [SO4 2−] 36 mM, I 168 mM): 1.71 ± 0.02 µM
Bmax of ADP-binding (Na,K-ATPase [5]; Exp. B4, Na2SO4 series, [SO4 2−] 66 mM, I 258 mM): 1.77 ± 0.03 µM
Bmax of ADP-binding (Na,K-ATPase [5]; Exp. B5, Na2SO4 series, [SO4 2−] 96 mM, I 348 mM): 1.72 ± 0.06 µM
Bmax of ADP-binding (Na,K-ATPase [5]; Exp. B6, Na2SO4 series, [SO4 2−] 126 mM, I 438 mM): 1.96 ± 0.10 µM
Bmax of ADP-binding (Na,K-ATPase [5]; Exp. B7, Na2SO4 series, [SO4 2−] 156 mM, I 528 mM): 1.77 ± 0.08 µM
Bmax of ADP-binding (Na,K-ATPase [5]; Exp. C1, NaNO3 series, [NO3−] 19 mM, I 78 mM): 1.80 ± 0.02 µM
Bmax of ADP-binding (Na,K-ATPase [5]; Exp. C2, NaNO3 series, [NO3−] 24 mM, I 83 mM): 1.83 ± 0.03 µM
Bmax of ADP-binding (Na,K-ATPase [5]; Exp. C3, NaNO3 series, [NO3−] 49 mM, I 108 mM): 1.80 ± 0.03 µM
Bmax of ADP-binding (Na,K-ATPase [5]; Exp. C4, NaNO3 series, [NO3−] 79 mM, I 138 mM): 1.84 ± 0.04 µM
Bmax of ADP-binding (Na,K-ATPase [5]; Exp. C5, NaNO3 series, [NO3−] 79 mM, I 138 mM): 1.84 ± 0.01 µM
Bmax of ADP-binding (Na,K-ATPase [5]; Exp. C6, NaNO3 series, [NO3−] 109 mM, I 168 mM): 1.78 ± 0.06 µM
Bmax of ADP-binding (Na,K-ATPase [5]; Exp. C7, NaNO3 series, [NO3−] 139 mM, I 198 mM): 1.80 ± 0.06 µM
Bmax of ADP-binding (Na,K-ATPase [5]; Exp. C8, NaNO3 series, [NO3−] 169 mM, I 228 mM): 1.82 ± 0.08 µM
Kd (Na,K-ATPase [5]; 19 mM Cl− + 100 mM Na+ salt of ClO4−, I 178 mM): 38.6 ± 0.7 µM
Kd (Na,K-ATPase [5]; 19 mM Cl− + 100 mM Na+ salt of NO3−, I 178 mM): 3.24 ± 0.05 µM
Kd (Na,K-ATPase [5]; 19 mM Cl− + 100 mM Na+ salt of SCN−, I 178 mM): 18.3 ± 0.2 µM
Kd (Na,K-ATPase [5]; 19 mM Cl− + 100 mM Na-acetate, I 178 mM): 0.635 ± 0.004 µM
Kd (Na,K-ATPase [5]; 19 mM Cl− + 100 mM NaCl (Cl−), I 178 mM): 0.64 ± 0.007 µM
SMILES: Nc1ncnc2c1ncn2[C@@H]1O[C@H](COP(=O)(O)OP(=O)(O)O)[C@@H](O)[C@H]1O [ADP]
Kd (Na,K-ATPase [6]): < 1 µM

inhibitory effect on Na,K-ATPase activity, less than that of NaCl (Na,K-ATPase [8]; activity plotted versus I, 20 mM KCl, 3 mM ATP, 4 mM MgCl2): 10–30%
SMILES: O=S(=O)([O-])[O-].[Na+].[Na+] [Na2SO4]

change of K m for ATP with increasing I (Na,K-ATPase [8]; 20 mM KCl, [Mgtot] = [ATP] + 1 mM, 0.16–0.75 M NaCl, 37°C, pH 7.4): slight decrease
SMILES: Nc1ncnc2c1ncn2[C@@H]1O[C@H](COP(=O)(O)OP(=O)(O)OP(=O)(O)O)[C@@H](O)[C@H]1O [ATP]
reduction of affinity for ATP [9]: ~10 fold
increase in affinity for ATP at the high-affinity site [10]: 20–30 fold

effect on Na,K-ATPase activity compared with NaCl (Na,K-ATPase [8]; up to 800 mM, not shown): the same results as with NaCl
SMILES: CC(=O)[O-].[Na+] [Na-acetate]
